≈ marks a conversion by molar mass, not a printed value.
Tests used:
Type in all cases: functional
Bacillus cereus = test: Antibacterial activity against Bacillus cereus after 24 hrs by broth microdilution method
Prevotella intermedia = test: Antibacterial activity against Prevotella intermedia after 24 hrs by broth microdilution method
Staphylococcus aureus = test: Antibacterial activity against Staphylococcus aureus MTCC 12598 after 24 hrs by broth microdilution method; conditions: MTCC 12598, 24 h
Procedure, shortened: (§1)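 Broth tube dilution in BHI broth, run in triplicate. Strains sub-cultured at 35 °C for 48 h. Inoculum grown in BHI at 35 °C for 2–6 h and adjusted to 0.5 McFarland. Ten-tube serial dilution of compound, 200 µL diluted culture added to each tube. Media plus culture tube as control. Incubated 24 h at 37 °C; MIC read by turbidity.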

Erythrocyte = test: Anti-inflammatory activity in human RBC membranes assessed as inhibition of heat-induced hemolysis at 100 ug/mL incubated for 20 mins at 54 degC by UV-VIS spectrometer analysis relative to control
Procedure, shortened: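 Washed human RBCs as 40% (v/v) stock in isotonic 10 mM sodium phosphate buffer pH 7.4 with 0.9% NaCl. Compound 0.1 mg/mL in isotonic buffer with 30 µL erythrocyte suspension, duplicate sets. One pair heated at 54 °C for 20 min, other held at 0-5 °C. Spun 3 min at 1300 rpm, supernatant absorbance at 540 nm. % inhibition = 100 × [1 − (OD2−OD1)/(OD3−OD1)]; vehicle control.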

Escherichia coli = test: Antibacterial activity against Escherichia coli MTCC 443 after 24 hrs by broth microdilution method; conditions: MTCC 443, 24 h; procedure, shortened: as §1
Enterococcus faecalis = test: Antibacterial activity against Enterococcus faecalis MTCC 35550 after 24 hrs by broth microdilution method; conditions: MTCC 35550, 24 h; procedure, shortened: as §1
Pseudomonas aeruginosa = test: Antibacterial activity against Pseudomonas aeruginosa MTCC 25668 after 24 hrs by broth microdilution method; conditions: MTCC 25668, 24 h; procedure, shortened: as §1

Compound | MIC (Bacillus cereus) [µg/mL] | MIC (Prevotella intermedia) [µg/mL] | MIC (Staphylococcus aureus) [µg/mL] | inhibition at 100 µg/mL (Erythrocyte) [%] | MIC (Escherichia coli) [µg/mL] | MIC (Enterococcus faecalis) [µg/mL] | MIC (Pseudomonas aeruginosa) [µg/mL]
Cc1ccc2oc(=O)cc(C(CC(=O)O)c3c(O)c4ccccc4oc3=O)c2c1 (centres undefined) | 25 (≈ 63.7 µM) | 6.25 (≈ 15.9 µM) | 1.56 (≈ 3.98 µM) | 14.1 | 3.25 (≈ 8.28 µM) | 1.56 (≈ 3.98 µM) | 25 (≈ 63.7 µM)
Cc1ccc2c(C3CC(=O)Oc4c3c(=O)oc3ccccc43)cc(=O)oc2c1 (centres undefined) | 6.25 (≈ 16.7 µM) | 3.25 (≈ 8.68 µM) | 6.25 (≈ 16.7 µM) | 36.8 | 1.56 (≈ 4.17 µM) | 3.25 (≈ 8.68 µM) | 25 (≈ 66.8 µM)
CCOC(=O)C1=C(N)Oc2c(c(=O)oc3ccccc23)C1c1cc(=O)oc2ccc(OC)cc12 (centres undefined) | 6.25 (≈ 13.5 µM) | 1.56 (≈ 3.38 µM) | 6.25 (≈ 13.5 µM) | 52.1 | 6.25 (≈ 13.5 µM) | 6.25 (≈ 13.5 µM) | 25 (≈ 54.2 µM)
Cc1ccc2oc(=O)cc(C3CC(=O)Oc4c3c(=O)oc3ccccc43)c2c1 (centres undefined) | 50 (≈ 134 µM) | 3.25 (≈ 8.68 µM) | 12.5 (≈ 33.4 µM) | 31.4 | 1.56 (≈ 4.17 µM) | 6.25 (≈ 16.7 µM) | 25 (≈ 66.8 µM)
O=C(O)CC(c1c(O)c2ccccc2oc1=O)c1cc(=O)oc2ccc(Cl)cc12 (centres undefined) | 25 (≈ 60.6 µM) | 3.25 (≈ 7.87 µM) | 3.25 (≈ 7.87 µM) | 61.2 | 1.56 (≈ 3.78 µM) | 1.56 (≈ 3.78 µM) | 25 (≈ 60.6 µM)
N#CC1=C(N)Oc2c(c(=O)oc3ccccc23)C1c1cc(=O)oc2c1ccc1ccccc12 (centres undefined) | 1.56 (≈ 3.59 µM) | 1.56 (≈ 3.59 µM) | 3.25 (≈ 7.48 µM) | 54.4 | 6.25 (≈ 14.4 µM) | 1.56 (≈ 3.59 µM) | 25 (≈ 57.5 µM)
O=C(O)CC(c1c(O)c2ccccc2oc1=O)c1cc(=O)oc2c1ccc1ccccc12 (centres undefined) | 6.25 (≈ 14.6 µM) | 25 (≈ 58.4 µM) | 6.25 (≈ 14.6 µM) | 59.1 | 3.25 (≈ 7.59 µM) | 1.56 (≈ 3.64 µM) | 6.25 (≈ 14.6 µM)
CCOC(=O)C1=C(N)Oc2c(c(=O)oc3ccccc23)C1c1cc(=O)oc2ccc(Cl)cc12 (centres undefined) | 25 (≈ 53.7 µM) | 1.56 (≈ 3.35 µM) | 12.5 (≈ 26.8 µM) | 62.2 | 6.25 (≈ 13.4 µM) | 1.56 (≈ 3.35 µM) | 1.56 (≈ 3.35 µM)
N#CC1=C(N)Oc2c(c(=O)oc3ccccc23)C1c1cc(=O)oc2ccc(Cl)cc12 (centres undefined) | 25 (≈ 59.7 µM) | 6.25 (≈ 14.9 µM) | 25 (≈ 59.7 µM) | 43.3 | 6.25 (≈ 14.9 µM) | 3.25 (≈ 7.76 µM) | 6.25 (≈ 14.9 µM)
CCOC(=O)C1=C(N)Oc2c(c(=O)oc3ccccc23)C1c1cc(=O)oc2ccc(C)cc12 (centres undefined) | 6.25 (≈ 14 µM) | 6.25 (≈ 14 µM) | 3.25 (≈ 7.3 µM) | 42.3 | 1.56 (≈ 3.5 µM) | 6.25 (≈ 14 µM) | 6.25 (≈ 14 µM)
COc1ccc2oc(=O)cc(C3CC(=O)Oc4c3c(=O)oc3ccccc43)c2c1 (centres undefined) | 6.25 (≈ 16 µM) | 25 (≈ 64 µM) | 6.25 (≈ 16 µM) | 50.5 | 3.25 (≈ 8.33 µM) | 6.25 (≈ 16 µM) | 6.25 (≈ 16 µM)
CCOC(=O)C1=C(N)Oc2c(c(=O)oc3ccccc23)C1c1cc(=O)oc2c1ccc1ccccc12 (centres undefined) | 6.25 (≈ 13 µM) | 6.25 (≈ 13 µM) | 6.25 (≈ 13 µM) | 61.2 | 1.56 (≈ 3.24 µM) | 6.25 (≈ 13 µM) | 1.56 (≈ 3.24 µM)
O=C1CC(c2cc(=O)oc3ccc(Cl)cc23)c2c(c3ccccc3oc2=O)O1 (centres undefined) | 25 (≈ 63.3 µM) | 6.25 (≈ 15.8 µM) | 6.25 (≈ 15.8 µM) | 70.7 | 6.25 (≈ 15.8 µM) | 3.25 (≈ 8.23 µM) | 25 (≈ 63.3 µM)
Cc1ccc2oc(=O)cc(C3C(C#N)=C(N)Oc4c3c(=O)oc3ccccc43)c2c1 (centres undefined) | 6.25 (≈ 15.7 µM) | 6.25 (≈ 15.7 µM) | 6.25 (≈ 15.7 µM) | 11.2 | 6.25 (≈ 15.7 µM) | 1.56 (≈ 3.92 µM) | 25 (≈ 62.8 µM)
Cc1ccc2c(C3C(C#N)=C(N)Oc4c3c(=O)oc3ccccc43)cc(=O)oc2c1 (centres undefined) | 1.56 (≈ 3.92 µM) | 6.25 (≈ 15.7 µM) | 1.56 (≈ 3.92 µM) | 69.1 | 1.56 (≈ 3.92 µM) | 6.25 (≈ 15.7 µM) | 1.56 (≈ 3.92 µM)
COc1ccc2oc(=O)cc(C(CC(=O)O)c3c(O)c4ccccc4oc3=O)c2c1 (centres undefined) | 6.25 (≈ 15.3 µM) | 6.25 (≈ 15.3 µM) | 3.25 (≈ 7.96 µM) | 23.3 | 1.56 (≈ 3.82 µM) | 1.56 (≈ 3.82 µM) | 1.56 (≈ 3.82 µM)
O=C1CC(c2cc(=O)oc3c2ccc2ccccc23)c2c(c3ccccc3oc2=O)O1 (centres undefined) | 25 (≈ 60.9 µM) | 25 (≈ 60.9 µM) | 25 (≈ 60.9 µM) | 37.6 | 6.25 (≈ 15.2 µM) | 6.25 (≈ 15.2 µM) | 1.56 (≈ 3.8 µM)
CCOC(=O)C1=C(N)Oc2c(c(=O)oc3ccccc23)C1c1cc(=O)oc2cc(C)ccc12 (centres undefined) | 25 (≈ 56.1 µM) | 6.25 (≈ 14 µM) | 12.5 (≈ 28.1 µM) | 69.4 | 6.25 (≈ 14 µM) | 6.25 (≈ 14 µM) | 6.25 (≈ 14 µM)
COc1ccc2oc(=O)cc(C3C(C#N)=C(N)Oc4c3c(=O)oc3ccccc43)c2c1 (centres undefined) | 6.25 (≈ 15.1 µM) | 6.25 (≈ 15.1 µM) | 12.5 (≈ 30.2 µM) | 15.3 | 1.56 (≈ 3.76 µM) | 3.25 (≈ 7.84 µM) | 1.56 (≈ 3.76 µM)
Cc1ccc2c(C(CC(=O)O)c3c(O)c4ccccc4oc3=O)cc(=O)oc2c1 (centres undefined) | 6.25 (≈ 15.9 µM) | 25 (≈ 63.7 µM) | 3.25 (≈ 8.28 µM) | 76.4 | 3.25 (≈ 8.28 µM) | 3.25 (≈ 8.28 µM) | 6.25 (≈ 15.9 µM)
CC(=O)Oc1ccccc1C(=O)O [ASPIRIN] |  |  |  | 36.2 |  |  | 
O=C(O)c1cn(C2CC2)c2cc(N3CCNCC3)c(F)cc2c1=O [CIPROFLOXACIN] | 6.25 (≈ 18.9 µM) | 6.25 (≈ 18.9 µM) |  |  |  | 6.25 (≈ 18.9 µM) | 
